From publication PMC9090800 (RSC Advances, 2018)
In brackets after ≈: the same amount, converted by molar mass.

Experiments:
Assay type in all cases: cell-based
[1] = test system: C. albicans (ATCC 90028); assay: In vitro anticandidal activity, broth dilution; details: Candida albicans, ATCC90028, 24 h, read-out: IC50 ± S.D, C. albicans
Summary of the method: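 Broth dilution followed the NCCLS protocol. Test compound in DMSO was diluted in PBS, then tested at 1000 to 7.8 μg mL−1 in SD broth with about 2.5 × 10^3 cells per mL in 96-well plates. Plates were shaken 24 h at 30 °C, 150 rpm, and read at OD580. IC50 was the concentration halving absorbance versus untreated cells, taken from a log10 concentration versus % inhibition plot. Triplicates were run on separate occasions, with fluconazole as positive control.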

[2] = Hemolytic assay; details: human, human red blood cells (erythrocyte suspension in PBS)
Summary of the method: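 Fresh human blood was collected in EDTA and spun 10 min at 2000 rpm. Erythrocytes were washed three times in PBS and made to a 10% (v/v) suspension, then diluted 1:10. Equal volumes of cells and test compound dilution series in PBS were incubated in triplicate for 1 h at 37 °C and re-centrifuged. Supernatant A450 was expressed relative to buffer (0%) and 1% Triton X-100 (100% lysis). Fluconazole was the reference.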

[3] = test system: human embryonic kidney (HEK-293) cells; assay: Cytotoxicity by MTT assay; details: HEK-293, 100 μg mL^−1, 24 h
Summary of the method: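 HEK-293 cells grown as monolayers in DMEM with 10% FBS, penicillin and streptomycin, 37 °C, 5% CO2, at most 30 passages. Seeded at about 8 × 10^3 cells per well, 24 h before dosing. Test compound (DMSO stock diluted in PBS) given at 10–200 μg mL−1 for 24 h at 37 °C. Serum-free medium, then MTT (5 mg mL−1 in PBS), 4 h. Formazan dissolved in DMSO, A570 read. Triplicate; viability relative to untreated cells.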

| IC50 [1] [µg/mL] | SMILES | hemolysis at 1 h, 1000 μg mL^−1 [2] [%] | cell viability (MTT) [3] |
| --- | --- | --- | --- |
| 228 ± 3.8 (≈ 607 µM) | CCOC(=O)c1nc2ccccc2c(=O)n1Cc1cn(-c2ccccc2)nn1 [Compound 5a, Ethyl 4-oxo-3-((1-phenyl-1H-1,2,3-triazol-4-yl)methyl)-3,4-dihydroquinazoline-2-carboxylate] | – | – |
| 101 ± 3.7 (≈ 276 µM) | O=C(O)c1nc2ccccc2c(=O)n1Cc1cn(-c2ccccc2F)nn1 [Compound 6c, 3-((1-(2-Fluorophenyl)-1H-1,2,3-triazol-4-yl)methyl)-4-oxo-3,4-dihydroquinazoline-2-carboxylic acid] | < 20 | no significant decrease in cell viability |
| 100 ± 4 (≈ 263 µM) | O=C(O)c1nc2ccccc2c(=O)n1Cc1cn(-c2cccc(Cl)c2)nn1 [Compound 6g, 3-((1-(3-Chlorophenyl)-1H-1,2,3-triazol-4-yl)methyl)-4-oxo-3,4-dihydroquinazoline-2-carboxylic acid] | – | – |
| 124 ± 18.4 (≈ 304 µM) | CCOC(=O)c1nc2ccccc2c(=O)n1Cc1cn(-c2ccccc2Cl)nn1 [Compound 5b, Ethyl 3-((1-(2-chlorophenyl)-1H-1,2,3-triazol-4-yl)methyl)-4-oxo-3,4-dihydroquinazoline-2-carboxylate] | – | – |
| 143 ± 2.5 (≈ 339 µM) | CCOC(=O)c1nc2ccccc2c(=O)n1Cc1cn(-c2cccc([N+](=O)[O-])c2)nn1 [Compound 5k, Ethyl 3-((1-(3-nitrophenyl)-1H-1,2,3-triazol-4-yl)methyl)-4-oxo-3,4-dihydroquinazoline-2-carboxylate] | – | – |
| 87 ± 4 (≈ 241 µM) | Cc1ccc(-n2cc(Cn3c(C(=O)O)nc4ccccc4c3=O)nn2)cc1 [Compound 6n, 4-Oxo-3-((1-p-tolyl-1H-1,2,3-triazol-4-yl)methyl)-3,4-dihydroquinazoline-2-carboxylic acid] | < 20 | no significant decrease in cell viability |
| 221 ± 11.2 (≈ 579 µM) | O=C(O)c1nc2ccccc2c(=O)n1Cc1cn(-c2ccc(Cl)cc2)nn1 [Compound 6l, 3-((1-(4-Chlorophenyl)-1H-1,2,3-triazol-4-yl)methyl)-4-oxo-3,4-dihydroquinazoline-2-carboxylic acid] | – | – |
| 172 ± 5.3 (≈ 471 µM) | O=C(O)c1nc2ccccc2c(=O)n1Cc1cn(-c2ccc(F)cc2)nn1 [Compound 6m, 3-((1-(4-Fluorophenyl)-1H-1,2,3-triazol-4-yl)methyl)-4-oxo-3,4-dihydroquinazoline-2-carboxylic acid] | – | – |
| 18.6 ± 3.4 (≈ 45.9 µM) | CCOC(=O)c1nc2ccccc2c(=O)n1Cc1cn(-c2ccccc2OC)nn1 [Compound 5e, Ethyl 3-((1-(2-methoxyphenyl)-1H-1,2,3-triazol-4-yl)methyl)-4-oxo-3,4-dihydroquinazoline-2-carboxylate] | < 20 | no significant decrease in cell viability |
| 916 ± 15.5 (≈ 2340 µM) | O=C(O)c1ccc(-n2cc(Cn3c(C(=O)O)nc4ccccc4c3=O)nn2)cc1 [Compound 6q, 3-((1-(4-Carboxyphenyl)-1H-1,2,3-triazol-4-yl)methyl)-4-oxo-3,4-dihydroquinazoline-2-carboxylic acid] | – | – |
| 119 ± 7.6 (≈ 342 µM) | O=C(O)c1nc2ccccc2c(=O)n1Cc1cn(-c2ccccc2)nn1 [Compound 6a, 4-Oxo-3-((1-phenyl-1H-1,2,3-triazol-4-yl)methyl)-3,4-dihydroquinazoline-2-carboxylic acid] | – | – |
| 342 ± 5.7 (≈ 816 µM) | CCOC(=O)c1nc2ccccc2c(=O)n1Cc1cn(-c2ccc(C(=O)O)cc2)nn1 [Compound 5q, 4-(4-((2-(ethoxycarbonyl)-4-oxoquinazolin-3(4H)-yl)methyl)-1H-1,2,3-triazol-1-yl)benzoic acid] | – | – |
| 15.6 ± 2.2 (≈ 50.9 µM) | OC(Cn1cncn1)(Cn1cncn1)c1ccc(F)cc1F [FLC, fluconazole, reference compound] | 78.1 | – |
| 214 ± 11 (≈ 568 µM) | COc1cccc(-n2cc(Cn3c(C(=O)O)nc4ccccc4c3=O)nn2)c1 [Compound 6j, 3-((1-(3-Methoxyphenyl)-1H-1,2,3-triazol-4-yl)methyl)-4-oxo-3,4-dihydroquinazoline-2-carboxylic acid] | – | – |
| 135 ± 2.4 (≈ 369 µM) | O=C(O)c1nc2ccccc2c(=O)n1Cc1cn(-c2cccc(F)c2)nn1 [Compound 6h, 3-((1-(3-Fluorophenyl)-1H-1,2,3-triazol-4-yl)methyl)-4-oxo-3,4-dihydroquinazoline-2-carboxylic acid] | – | – |
| 353 ± 11.1 (≈ 905 µM) | CCOC(=O)c1nc2ccccc2c(=O)n1Cc1cn(-c2cccc(C)c2)nn1 [Compound 5i, Ethyl 4-oxo-3-((1-m-tolyl-1H-1,2,3-triazol-4-yl)methyl)-3,4-dihydroquinazoline-2-carboxylate] | – | – |

| IC50 [1] [µg/mL] | SMILES | hemolysis at 1 h, 1000 μg mL^−1 [2] [%] | cell viability (MTT) [3] |
| --- | --- | --- | --- |
| 110 ± 4.8 (≈ 279 µM) | CCOC(=O)c1nc2ccccc2c(=O)n1Cc1cn(-c2ccccc2F)nn1 [Compound 5c, Ethyl 3-((1-(2-fluorophenyl)-1H-1,2,3-triazol-4-yl)methyl)-4-oxo-3,4-dihydroquinazoline-2-carboxylate] | – | – |
| 297 ± 5.9 (≈ 763 µM) | CCOC(=O)c1nc2ccccc2c(=O)n1Cc1cn(-c2ccccc2C)nn1 [Compound 5d, Ethyl 4-oxo-3-((1-o-tolyl-1H-1,2,3-triazol-4-yl)methyl)-3,4-dihydroquinazoline-2-carboxylate] | – | – |
| 701 ± 23.6 (≈ 1790 µM) | O=C(O)c1nc2ccccc2c(=O)n1Cc1cn(-c2cccc([N+](=O)[O-])c2)nn1 [Compound 6k, 3-((1-(3-Nitrophenyl)-1H-1,2,3-triazol-4-yl)methyl)-4-oxo-3,4-dihydroquinazoline-2-carboxylic acid] | – | – |
| 701 ± 23.6 (≈ 1790 µM) | O=C(O)c1nc2ccccc2c(=O)n1Cc1cn(-c2ccccc2[N+](=O)[O-])nn1 [Compound 6f, 3-((1-(2-Nitrophenyl)-1H-1,2,3-triazol-4-yl)methyl)-4-oxo-3,4-dihydroquinazoline-2-carboxylic acid] | – | – |
| 209 ± 6.5 (≈ 532 µM) | CCOC(=O)c1nc2ccccc2c(=O)n1Cc1cn(-c2ccc(F)cc2)nn1 [Compound 5m, Ethyl 3-((1-(4-fluorophenyl)-1H-1,2,3-triazol-4-yl)methyl)-4-oxo-3,4-dihydroquinazoline-2-carboxylate] | – | – |
| 394.3 ± 1.7 (≈ 973 µM) | CCOC(=O)c1nc2ccccc2c(=O)n1Cc1cn(-c2ccc(OC)cc2)nn1 [Compound 5o, Ethyl 3-((1-(4-methoxyphenyl)-1H-1,2,3-triazol-4-yl)methyl)-4-oxo-3,4-dihydroquinazoline-2-carboxylate] | – | – |
| 340 ± 7.4 (≈ 840 µM) | CCOC(=O)c1nc2ccccc2c(=O)n1Cc1cn(-c2cccc(OC)c2)nn1 [Compound 5j, Ethyl 3-((1-(3-methoxyphenyl)-1H-1,2,3-triazol-4-yl)methyl)-4-oxo-3,4-dihydroquinazoline-2-carboxylate] | – | – |
| 131 ± 4.3 (≈ 363 µM) | Cc1ccccc1-n1cc(Cn2c(C(=O)O)nc3ccccc3c2=O)nn1 [Compound 6d, 4-Oxo-3-((1-o-tolyl-1H-1,2,3-triazol-4-yl)methyl)-3,4-dihydroquinazoline-2-carboxylic acid] | – | – |
| 133 ± 4.2 (≈ 369 µM) | Cc1cccc(-n2cc(Cn3c(C(=O)O)nc4ccccc4c3=O)nn2)c1 [Compound 6i, 4-Oxo-3-((1-m-tolyl-1H-1,2,3-triazol-4-yl)methyl)-3,4-dihydroquinazoline-2-carboxylic acid] | – | – |
| 125 ± 5.9 (≈ 331 µM) | COc1ccc(-n2cc(Cn3c(C(=O)O)nc4ccccc4c3=O)nn2)cc1 [Compound 6o, 3-((1-(4-Methoxyphenyl)-1H-1,2,3-triazol-4-yl)methyl)-4-oxo-3,4-dihydroquinazoline-2-carboxylic acid] | – | – |
| 789 ± 16.4 (≈ 2010 µM) | O=C(O)c1nc2ccccc2c(=O)n1Cc1cn(-c2ccc([N+](=O)[O-])cc2)nn1 [Compound 6p, 3-((1-(4-Nitrophenyl)-1H-1,2,3-triazol-4-yl)methyl)-4-oxo-3,4-dihydroquinazoline-2-carboxylic acid] | – | – |
| 151 ± 15.7 (≈ 360 µM) | CCOC(=O)c1nc2ccccc2c(=O)n1Cc1cn(-c2ccc([N+](=O)[O-])cc2)nn1 [Compound 5p, Ethyl 3-((1-(4-nitrophenyl)-1H-1,2,3-triazol-4-yl)methyl)-4-oxo-3,4-dihydroquinazoline-2-carboxylate] | – | – |
| 169 ± 3.4 (≈ 442 µM) | O=C(O)c1nc2ccccc2c(=O)n1Cc1cn(-c2ccccc2Cl)nn1 [Compound 6b, 3-((1-(2-Chlorophenyl)-1H-1,2,3-triazol-4-yl)methyl)-4-oxo-3,4-dihydroquinazoline-2-carboxylic acid] | – | – |
| 510 ± 6.4 (≈ 1300 µM) | CCOC(=O)c1nc2ccccc2c(=O)n1Cc1cn(-c2cccc(F)c2)nn1 [Compound 5h, Ethyl 3-((1-(3-fluorophenyl)-1H-1,2,3-triazol-4-yl)methyl)-4-oxo-3,4-dihydroquinazoline-2-carboxylate] | – | – |
| 269 ± 5.5 (≈ 641 µM) | CCOC(=O)c1nc2ccccc2c(=O)n1Cc1cn(-c2ccccc2[N+](=O)[O-])nn1 [Compound 5f, Ethyl 3-((1-(2-nitrophenyl)-1H-1,2,3-triazol-4-yl)methyl)-4-oxo-3,4-dihydroquinazoline-2-carboxylate] | – | – |
| 216 ± 3.5 (≈ 526 µM) | CCOC(=O)c1nc2ccccc2c(=O)n1Cc1cn(-c2ccc(Cl)cc2)nn1 [Compound 5l, Ethyl 3-((1-(4-chlorophenyl)-1H-1,2,3-triazol-4-yl)methyl)-4-oxo-3,4-dihydroquinazoline-2-carboxylate] | – | – |
